# ALR H2O2 inh: human ALR oxidase inhibition via reduced H2O2. P55789. purified ALR, DTT oxidation, H2O2 HRP-luminol luminescence. inhibition, % (test concentration not listed). 290,000 compounds, 3.8% hits;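 active means mean replicate inhibition above about 79%, with every replicate also reaching it, limit read from the data; inconclusive means only one of the two criteria met; inactive means mean below limit and not every replicate reaching it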
# NALP1 inh: blocks the NALP1 inflammasome reconstituted in yeast; S. cerevisiae NALP1/ASC/caspase-1 growth, X-gal OD620, 72 h; inhibition, % at 10 µM; 280,000 compounds, 0.61% hits; AID 2071; in the data active means inhibition mostly above about 24%, no sharp cut-off; inactive means mostly below about 32%
# Arr AP2 block: inhibitors of human beta-arrestin and AP2 interaction; 340,000 compounds, 0.31% hits; AID 504490; FITC-arrestin peptide / GST-AP2 beads, flow cytometry; AP2 beta2 appendage carries R879A mutation; inhibition, % at 10 µM;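 active means inhibition above a set limit, near 3 SD of compounds lacking own fluorescence, cut at about 54% in these data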;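 further: plate controls were DMSO wells for no effect and 5 µM unlabelled arrestin peptide for full effect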
#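 Material – GST-tagged AP2 beta2-adaptin appendage (R879A) on 4 µm glutathione beads · Probe or stimulus – fluorescein-tagged arrestin peptide at 50 nM final · Timing – 12 min plus 1 h, RT · Detection – bead flow cytometry, FITC channel · Read-out basis – inhibition as reduced fluorescein signal on beads, percent · Medium – PBS plus Tween 20 (0.05%) and BSA (0.1%)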
# NLRP3 yeast inh: blocks the NALP3 inflammasome reconstituted in yeast. 330,000 compounds, 0.39% hits. AID 2825. Yeast reconstituted NLRP3/ASC/caspase-1, beta-gal luminescence, 24 h. inhibition, % at 10 µM;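 active means inhibition of 50% or more; inactive means inhibition below 50%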;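 further: plate controls were induced DMSO wells for no effect and uninduced yeast grown without galactose for full effect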
# DSG3 Ab inh: blocks pemphigus antibody binding to human desmoglein-3; binding (percent of control), % at 10 µM; P32926; 310,000 compounds, 0.48% hits; DSG3-coupled beads, scFv-anti-DSG3-GFP binding, flow cytometry; stronger effect = lower value;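 active means binding more than 3 SD below its plate's average and above zero; inconclusive means below that plate limit but binding exactly zero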
# Target sequence (P32926 whole entry, looked up): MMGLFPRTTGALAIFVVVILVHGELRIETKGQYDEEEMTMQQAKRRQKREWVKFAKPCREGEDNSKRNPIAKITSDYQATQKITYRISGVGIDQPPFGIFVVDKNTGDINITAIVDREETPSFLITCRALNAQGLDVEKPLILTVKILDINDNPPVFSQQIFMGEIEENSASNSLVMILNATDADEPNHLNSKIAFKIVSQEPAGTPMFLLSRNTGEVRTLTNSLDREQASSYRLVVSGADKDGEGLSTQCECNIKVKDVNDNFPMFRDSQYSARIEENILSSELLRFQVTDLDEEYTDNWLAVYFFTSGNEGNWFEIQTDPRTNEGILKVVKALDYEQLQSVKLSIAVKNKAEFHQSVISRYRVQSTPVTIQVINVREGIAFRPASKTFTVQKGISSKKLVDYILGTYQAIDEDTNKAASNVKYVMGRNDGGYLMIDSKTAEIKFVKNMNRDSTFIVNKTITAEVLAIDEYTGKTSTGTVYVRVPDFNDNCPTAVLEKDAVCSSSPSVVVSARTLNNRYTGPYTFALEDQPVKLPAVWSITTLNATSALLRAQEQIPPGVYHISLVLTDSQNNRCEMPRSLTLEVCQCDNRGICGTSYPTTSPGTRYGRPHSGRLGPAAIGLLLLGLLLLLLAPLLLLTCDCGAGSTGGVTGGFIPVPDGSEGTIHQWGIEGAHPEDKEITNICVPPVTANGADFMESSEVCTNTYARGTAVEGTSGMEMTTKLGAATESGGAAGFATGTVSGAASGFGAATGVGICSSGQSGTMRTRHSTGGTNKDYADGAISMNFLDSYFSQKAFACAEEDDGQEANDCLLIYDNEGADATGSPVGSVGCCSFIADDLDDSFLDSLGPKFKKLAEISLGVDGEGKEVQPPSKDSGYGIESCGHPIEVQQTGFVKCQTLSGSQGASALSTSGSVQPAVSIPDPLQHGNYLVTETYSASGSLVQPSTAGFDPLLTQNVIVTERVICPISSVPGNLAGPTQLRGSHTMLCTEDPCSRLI
# PolyA inh: yeast polyadenylation inhibition; S. cerevisiae SKY197-pL101 polyadenylation reporter, beta-gal luminescence; efflux-impaired pdr1/pdr3 knockout yeast; score 100 = 6 SD above DMSO; activity score, % at 12 µM; 300,000 compounds, 0.02% hits;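 active means lowest replicate activity score at least 50, where 100 means six control SD above control mean; inconclusive means lowest score under 50 but half or more replicates reach 50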;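 further: yeast exposed to compound for 9 h at 30 °C; higher score means more reporter readthrough which indicates perturbed polyadenylation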
# * marks the source's active call; other numbers are inactive results; ? = inconclusive; . = no result shown. An excerpt weighted towards active compounds, which were near 4.6% of everything screened.
SMILES,ALR H2O2 inh,NALP1 inh,Arr AP2 block,NLRP3 yeast inh,DSG3 Ab inh,PolyA inh
CCN(CC)C(=O)C1=C(C)N(Cc2ccc(OC)cc2)C(=O)C(CC(=O)NC2CCCC2)C1 (configuration not stated),.,.,.,.,102.4,.
COc1ccc(S(=O)(=O)N2CC(=O)Nc3ccccc32)cc1,-3.1,10.9,-11.4,30.4,101.4,8.3
Cc1csc(NC(=O)CSc2nncn2C)n1,-8.6,9.5,9.3,8.8,113.5,-7.9
COc1ccc(C(=O)N/N=C/c2sc3ccccc3c2O)cc1,81.1*,23.8,5.5,.,101.1,-15.8
Cc1ccc(C)c(-c2nc3ccc(N)cc3[nH]2)c1,99.3*,-2.0,-8.4,-1.7,106.9,25.2
Clc1nnc(N2CCCCC2)c2ccccc12,97.6*,-16.1,-7.8,27.1,99.8,-2.7
Cc1ccccc1C(=O)NN1C(=O)CSC1=S,25.0,-1.9,-4.2,-6.1,109.8,-7.1
Cc1cc(C)c(CN2CCN(C(=O)Cn3cnc4c(OCc5ccccc5)ncnc43)CC2)c(C)c1,.,.,12.7,11.7,107.5,.
Cc1ccc(NC(=S)Nc2cccc(-c3n[nH]c(=S)o3)c2)cc1,88.9*,-23.0,6.3,37.8,.,-11.0
COc1cc2[nH]c(Cl)c([N+](=O)[O-])c2cc1OC,-12.1,.,9.7,-15.7,94.3,-6.4
CCCCN(C)C(=O)CS(=O)(=O)Cc1nc(-c2cccc(OC)c2)oc1C,98.8*,19.5,20.9,7.6,83.9,1.6
CCOc1cc(/C=N/Nc2nc(Nc3ccccc3)nc(N3CCCCC3)n2)ccc1OCC(=O)O,97.2*,-7.0,-4.7,19.4,89.9,-16.5
c1ccc2c(c1)nc(N1CCCCC1)c1ccccc12,.,39.3*,26.2,12.9,.,-32.3
CC1CCN(CC(=O)Nc2ccc(N3CCCCCC3)cc2)CC1,98.4*,-4.2,-8.6,33.2,103.2,-1.5
O=C(Nc1ccc(Cl)cc1)N1CCN(c2ccccc2)CC1,28.1,-6.2,12.0,27.4,96.6,3.3
COc1cccc(NC(=O)CCCn2c(=S)[nH]c3ccccc3c2=O)c1,83.1*,-22.6,12.9,7.1,99.2,3.7
N=C1C(c2nc3ccccc3c(=O)[nH]2)=C(O)CN1c1ccccc1,.,37.8*,.,.,.,.
Clc1ccc(Cc2ccccn2)cc1,.,.,-6.8,8.6,98.4,.
O=[N+]([O-])c1ccc(S(=O)(=O)Nc2ccccn2)cc1,-63.0,15.6,-5.3,4.7,109.0,12.7
NNc1nc2ccc(Cl)cc2s1,.,21.2,-8.6,18.2,99.4,-9.2
Cc1csc(NC(=O)CSc2nccn2C)n1,95.9*,11.8,7.5,22.4,103.9,-8.4
O=C1CC(N2CCCCCC2)C(=O)N1c1ccc(F)cc1 (configuration not stated),8.1,36.9*,-13.6,-6.5,87.5,1.7
Cc1ccc(C)c2[nH]c(=O)c(C(c3nnnn3C(C)(C)C)N3CC=C(c4ccc(F)cc4)CC3)cc12 (configuration not stated),.,-38.7,-10.8,.,103.0,.
COc1cc(C(=O)NC23CC4CC(CC(C4)C2)C3)cc(OC)c1OC,-3.6,0.1,6.2,5.9,110.2,2.2
c1ccc(COc2ncnc3c2ncn3CCCNCc2ccc3c(c2)OCO3)cc1,.,.,-12.2,.,95.8,.
SMILES,ALR H2O2 inh,NALP1 inh,Arr AP2 block,NLRP3 yeast inh,DSG3 Ab inh,PolyA inh
CC1=CC(C#N)(C#N)C(C#N)(C#N)C(c2ccccc2)N1 (configuration not stated),-33.0,9.8,.,-1.6,.,-4.5
Cc1ccnc(NC(=O)C(Cc2ccccc2)NC(=O)c2ccccc2)c1 (configuration not stated),.,.,-1.9,9.7,99.5,.
Clc1ccc(-c2cccs2)nn1,1.0,-11.2,15.7,9.8,105.0,5.1
Cn1c(O)c(N=NC(=O)c2ccco2)c2ccccc21,1.6,36.2*,-4.9,17.9,113.6,-6.8
COc1ccc(CSCCNC(=S)Nc2ccccc2)cc1Cl,-3.4,-8.2,-1.1,26.9,95.8,-4.6
O=C(Nn1cnnc1)c1ccccc1Cl,.,22.1,-2.2,5.9,106.3,0.9
CCCCN(CCCC)Cc1cc2ccccc2c2c1COC2,-7.5,44.2*,2.4,-5.5,121.1,15.2
O=C(CNC(=O)/C=C/c1ccco1)N=Nc1c(O)[nH]c2ccccc12,48.9,7.0,-0.8,9.9,45.0*,2.6
COc1ccc(NC2CCCN(C(=O)c3csc(C(C)C)n3)C2)cc1OC (configuration not stated),98.8*,11.4,3.4,13.4,97.0,-5.2
O=C(CC1Sc2ncnn2C1=O)Nc1ccc(Cl)cc1 (configuration not stated),2.3,27.0,.,-2.4,.,-9.5
CCC(NC(=O)Nc1ccc(O)cc1)(C(F)(F)F)C(F)(F)F,98.6*,-4.5,-1.5,-10.2,.,.
Cn1c(C(=O)N2CCN(c3ccc([N+](=O)[O-])cc3)CC2)cc2c(=O)[nH]c3ccccc3c21,.,-21.9,17.9,.,71.6*,-10.8
CC(C(=O)c1ccc(-c2ccccc2)cc1)[n+]1cccc(C(N)=O)c1 (configuration not stated),1.1,23.3,7.0,21.1,113.1,-28.1
COCCN(C(=O)CSc1nnc(-c2ccccc2F)o1)c1c(N)n(Cc2ccccc2)c(=O)[nH]c1=O,.,.,.,.,98.4,.
Cc1cc(Nc2ccccc2C(=O)O)n2ncnc2n1,.,.,.,.,100.2,.
O=C(COc1ccc2c(c1)OCO2)Nc1cccc(F)c1,.,20.8,22.2,24.7,114.5,-25.8
S=c1[nH]c(-c2ccc(Cl)cc2)cs1,97.1*,-15.6,13.8,-3.3,97.6,-9.9
CCC1(c2ccc(F)cc2)NC(=O)N(CC(=O)NCC(=O)Nc2cccc(C)c2C)C1=O (configuration not stated),-2.7,.,-1.5,10.2,99.2,-6.3
Cc1cc(NS(=O)(=O)c2ccc(NC(=O)c3ccco3)cc2)nc(C)n1,-5.2,4.1,6.7,14.2,102.1,10.0
Cc1cc(Nc2ccccc2C(=O)O)n(-c2cccc(Cl)c2)n1,98.4*,-4.1,8.8,17.6,115.1,0.5
COc1ccccc1OCCNc1ccc(S(=O)(=O)N2CCCC2)cn1,.,.,-6.6,7.5,101.7,.

# From PubChem
